From ChEMBL document CHEMBL4725282, “Discovery of a Conformationally Constrained Oxazolidinone with Improved Safety and Efficacy Profiles for the Treatment of Multidrug-Resistant Tuberculosis” (J Med Chem, 2020)
≈ marks a conversion by molar mass, not a printed value.

Columns and labels:
[1] = system: Mycobacterium tuberculosis; assay: Antitubercular activity against Mycobacterium tuberculosis H37Rv incubated for 7 days by microplate alamar blue assay; type: functional; conditions: 168 h, time 7 day
In short: (§1)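 MIC determined by microplate alamar blue assay (MABA) following a published protocol.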

[2] = Inhibition of mitochondrial protein synthesis in rat H9c2 cells measured after 5 days by ELISA; type: cell-based; conditions: H9c2, 120 h
In short: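 H9C2 cells in DMEM with 10% FBS, seeded 1500/well. After 18 h, compound added at final 0.03–200 μM (3-fold series), then 5 days at 37 °C, 5% CO2; 0.5% DMSO negative control. MPS inhibition read by MitoBiogenesis In-Cell ELISA; IC50 calculated.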

[3] = system: Vero; assay: Cytotoxicity against African green monkey Vero cells assessed as reduction in cell viability measured after 48 hrs by MTT assay; type: cell-based; conditions: Chlorocebus sabaeus
In short: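 Cytotoxicity on Vero or HepG2 cells by MTT assay, run as previously reported.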

[4] = Stability in CD-1 mouse liver microsome at 1 uM measured after 30 mins in absence of NADPH by LC-MS/MS analysis; type: ADME; conditions: microsomes, 0.5 h
In short: (§2)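 Liver microsomes (male CD-1 mouse or pooled human), 1 mg/mL protein, compound 1 µM, 37°C with shaking. Started with 1 mM NADPH or run without cofactor. Quenched with ice-cold ACN/MeOH containing internal standard. Parent quantified by LC-MS/MS; 30 min concentration normalised to time zero.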

[5] = Stability in CD-1 mouse liver microsome assessed as parent compound remaining at 1 uM measured after 30 mins in presence of NADPH by LC-MS/MS analysis; type: ADME; conditions: liver microsomes, read-out: Stabilty; in short: as §2
[6] = system: Mycobacterium tuberculosis; assay: Antitubercular activity against Mycobacterium tuberculosis isolate 12525 incubated for 7 days by microplate alamar blue assay; type: functional; conditions: isolate 12525, 168 h, time 7 day; in short: as §1
[7] = MRT (0 to infinity) in Balb/c mouse at 25 mg/kg, po by LC-MS/MS analysis; type: ADME, organism-based; conditions: in vivo
In short: (§3)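 Female BALB/c mice (20–25 g), five per route. Oral dose 25 mg/kg in 0.5% carboxymethyl cellulose; i.v. dose 2.5 mg/kg in 10% DMSO/physiological saline. Blood sampled 5 min–72 h after p.o. and 2 min–48 h after i.v. Analyte quantified by LC/MS/MS (ESI positive, C18, isocratic methanol/water). Parameters from non-compartmental analysis.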

[8] = Terminal half life in Balb/c mouse at 25 mg/kg, po by LC-MS/MS analysis; type: ADME, organism-based; conditions: in vivo, read-out: beta t1/2 (converted)
In short: (§4)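 Female BALB/c mice, 20-25 g, five per route. Dosed 25 mg/kg p.o. in 0.5% carboxymethyl cellulose or 2.5 mg/kg i.v. in 10% DMSO/saline. Blood sampled 5 min-72 h (p.o.) or 2 min-48 h (i.v.), quantified by LC/MS/MS with ESI+. Parameters by non-compartmental analysis; F = (AUCpo×dose_iv)/(AUCiv×dose_po)×100%.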

[9] = AUC (0 to t) in Balb/c mouse at 25 mg/kg, po by LC-MS/MS analysis; type: ADME, organism-based; parameters: dose 25 mg/kg; conditions: in vivo; in short: as §3
[10] = Cmax in Balb/c mouse at 25 mg/kg, po by LC-MS/MS analysis; type: ADME, organism-based; parameters: route oral, dose 25 mg/kg; conditions: in vivo; in short: as §3
[11] = Tmax in Balb/c mouse at 25 mg/kg, po by LC-MS/MS analysis; type: ADME, organism-based; conditions: in vivo; in short: as §4
[12] = MRT (0 to t) in Balb/c mouse at 25 mg/kg, po by LC-MS/MS analysis; type: ADME, organism-based; conditions: in vivo; in short: as §3
[13] = AUC (0 to infinity) in Balb/c mouse at 25 mg/kg, po by LC-MS/MS analysis; type: ADME, organism-based; parameters: route oral, time infinity, dose 25 mg/kg; conditions: in vivo; in short: as §3
[14] = Mycobacterium tuberculosis, H37Rv, read-out: MIC

## CC(=O)NC[C@@H]1OC(=O)N2c3cc(F)c(N4CCC(F)(F)CC4)cc3OC[C@@H]12
[1]; [14]
  MIC: 0.91 µg/mL (≈ 2.28 µM)
[2]
  IC50: 10.1 µM

## O=C1O[C@@H](Cn2ccnn2)[C@@H]2COc3cc(N4CC5(COC5)C4)c(F)cc3N12
[3]
  IC50: > 64 µg/mL
[1]; [14]
  MIC: > 32 µg/mL

## O=C(NC[C@@H]1OC(=O)N2c3cc(F)c(N4C5CCC4CSC5)cc3OC[C@@H]12)c1ccncc1
[3]
  IC50: > 64 µg/mL
[1]; [14]
  MIC: 2.83 µg/mL (≈ 6.01 µM)

## CC(=O)NC[C@H]1OC(=O)N2c3cc(F)c(N4CCSCC4)cc3OC[C@H]12
[1]; [14]
  MIC: > 32 µg/mL

## CS(=O)(=O)NC[C@@H]1OC(=O)N2c3cc(F)c(N4CCSCC4)cc3OC[C@@H]12
[1]; [14]
  MIC: 3.9 µg/mL (≈ 9.34 µM)

## CC(=O)NC[C@@H]1OC(=O)N2c3cc(F)c(N4CC5(COC5)C4)cc3OC[C@@H]12
[1]; [14]
  MIC: 3.92 µg/mL (≈ 10.4 µM)

## CC(C)C(=O)NC[C@@H]1OC(=O)N2c3cc(F)c(N4CCSCC4)cc3OC[C@@H]12
[4]
  Stabilty: Stable
[5]
  remaining at 0.5 h, 1 µM: 6.02%
[1]; [14]
  MIC: 0.1 µg/mL (≈ 0.244 µM)
[2]
  IC50: > 100 µM

## O=C(NC[C@@H]1OC(=O)N2c3cc(F)c(N4CCSCC4)cc3OC[C@@H]12)C1CCC1
[4]
  Stabilty: Stable
[5]
  remaining at 0.5 h, 1 µM: 4%
[1]; [14]
  MIC: 0.03 µg/mL (≈ 0.0712 µM)
[2]
  IC50: 53.7 µM

## CC(=O)NC[C@@H]1OC(=O)N2c3cc(F)c(N4CCSCC4)cc3OC[C@@H]12 (racemic)
[1]
  MIC: 0.16 µg/mL (≈ 0.419 µM)

## CC(=O)NC[C@@H]1OC(=O)N2c3cc(F)c(N4CCOCC4)cc3OC[C@@H]12
[3]
  IC50: > 64 µg/mL
[1]; [14]
  MIC: 0.89 µg/mL (≈ 2.44 µM)
[2]
  IC50: 51.2 µM

## NC[C@@H]1OC(=O)N2c3cc(F)c(N4CCSCC4)cc3OC[C@@H]12 (racemic)
[1]
  MIC: 0.1 µg/mL (≈ 0.295 µM)

## NC[C@@H]1OC(=O)N2c3cc(F)c(N4CCSCC4)cc3OC[C@@H]12
[4]
  Stabilty: Stable
[3]
  IC50: 36 µg/mL (≈ 106 µM)
[5]
  remaining at 0.5 h, 1 µM: 15.8%
[1]
  MIC: 0.03 µg/mL (≈ 0.0884 µM)
[2]
  IC50: > 100 µM

## CC(=O)NC[C@@H]1OC(=O)N2c3cc(F)c(N4C5CCC4CSC5)cc3OC[C@@H]12
[3]
  IC50: 58.5 µg/mL (≈ 144 µM)
[1]; [14]
  MIC: 0.92 µg/mL (≈ 2.26 µM)

## CO[C@H]1/C=C/O[C@@]2(C)Oc3c(C)c(O)c4c(O)c(c(/C=N/N5CCN(C)CC5)c(O)c4c3C2=O)NC(=O)/C(C)=C\C=C\[C@H](C)[C@H](O)[C@@H](C)[C@@H](O)[C@@H](C)[C@H](OC(C)=O)[C@@H]1C [RIFAMPIN]
[6]
  MIC: > 10 µg/mL

## O=C(NC[C@@H]1OC(=O)N2c3cc(F)c(N4CC5(COC5)C4)cc3OC[C@@H]12)C1CC1
[1]; [14]
  MIC: 3.09 µg/mL (≈ 7.66 µM)

## O=C(NC[C@@H]1OC(=O)N2c3cc(F)c(N4CC5(COC5)C4)cc3OC[C@@H]12)C1CCC1
[1]; [14]
  MIC: 4.2 µg/mL (≈ 10.1 µM)

## O=C(NC[C@@H]1OC(=O)N2c3cc(F)c(N4CCSCC4)cc3OC[C@@H]12)c1cnccn1
[4]
  Stabilty: Stable
[3]
  IC50: 40.7 µg/mL (≈ 91.3 µM)
[5]
  remaining at 0.5 h, 1 µM: 6.85%
[1]; [14]
  MIC: 0.12 µg/mL (≈ 0.269 µM)
[2]
  IC50: > 100 µM

## COC(=O)NC[C@@H]1OC(=O)N2c3cc(F)c(N4C5CCC4CSC5)cc3OC[C@@H]12
[3]
  IC50: > 64 µg/mL
[1]; [14]
  MIC: 1.68 µg/mL (≈ 3.97 µM)

## CNC[C@@H]1OC(=O)N2c3cc(F)c(N4CCSCC4)cc3OC[C@@H]12
[3]
  IC50: 46.5 µg/mL (≈ 132 µM)
[1]; [14]
  MIC: > 32 µg/mL

## CC(=O)NC[C@@H]1OC(=O)N2c3cc(F)c(N4CCS(=O)(=O)CC4)cc3OC[C@@H]12
[7]
  MRT inf: 14.3 h
[8]
  half-life: 7.64 h
[9]
  AUC(0-t): 1250 ng·h/mL
[10]
  Cmax: 118 ng/mL
[1]; [14]
  MIC: 0.93 µg/mL (≈ 2.25 µM)
[11]
  Tmax: 1 h
[2]
  IC50: 26 µM
[12]
  MRT last: 10.3 h
[13]
  AUC(0-inf): 1480 ng·h/mL

## COC(=O)NC[C@@H]1OC(=O)N2c3cc(F)c(N4CCSCC4)cc3OC[C@@H]12
[4]
  Stabilty: Stable
[5]
  remaining at 0.5 h, 1 µM: 3.59%
[1]; [14]
  MIC: 0.03 µg/mL (≈ 0.0755 µM)
[2]
  IC50: > 100 µM

## O=C1O[C@@H](CNc2ccon2)[C@@H]2COc3cc(N4C5CCC4CSC5)c(F)cc3N12
[3]
  IC50: > 64 µg/mL
[1]; [14]
  MIC: 2.52 µg/mL (≈ 5.83 µM)

## CC(C)C(=O)NC[C@@H]1OC(=O)N2c3cc(F)c(N4C5CCC4CSC5)cc3OC[C@@H]12
[3]
  IC50: > 64 µg/mL
[1]; [14]
  MIC: 1.48 µg/mL (≈ 3.4 µM)

## CC(=O)OC[C@@H]1OC(=O)N2c3cc(F)c(N4CCSCC4)cc3OC[C@@H]12
[1]; [14]
  MIC: > 1 µg/mL

## CC(=O)N(C)C[C@@H]1OC(=O)N2c3cc(F)c(N4CCSCC4)cc3OC[C@@H]12
[1]; [14]
  MIC: > 1 µg/mL

## O=C(NC[C@@H]1OC(=O)N2c3cc(F)c(N4C5CCC4CSC5)cc3OC[C@@H]12)C1CCC1
[3]
  IC50: 34.7 µg/mL (≈ 77.5 µM)
[1]; [14]
  MIC: 0.97 µg/mL (≈ 2.17 µM)

## CC(=O)NC[C@@H]1OC(=O)N2c3cc(F)c(N4CCSCC4)cc3OC[C@H]12 (racemic)
[1]; [14]
  MIC: > 32 µg/mL

## O=C(NC[C@@H]1OC(=O)N2c3cc(F)c(N4C5CCC4CSC5)cc3OC[C@@H]12)C1CC1
[3]
  IC50: > 64 µg/mL
[1]; [14]
  MIC: 0.98 µg/mL (≈ 2.26 µM)

## O=C1O[C@@H](CNc2ccon2)[C@@H]2COc3cc(N4CCSCC4)c(F)cc3N12
[4]
  Stabilty: Stable
[5]
  remaining at 0.5 h, 1 µM: 0%
[1]; [14]
  MIC: 0.03 µg/mL (≈ 0.0738 µM)
[2]
  IC50: > 100 µM

## CC(=O)N(C[C@@H]1OC(=O)N2c3cc(F)c(N4CCSCC4)cc3OC[C@@H]12)C(C)=O
[3]
  IC50: > 64 µg/mL
[1]; [14]
  MIC: 0.34 µg/mL (≈ 0.803 µM)

## NC[C@@H]1OC(=O)N2c3cc(F)c(N4CCSCC4)cc3OC[C@H]12 (racemic)
[1]; [14]
  MIC: > 32 µg/mL

## O=C1O[C@@H](CO)[C@H]2COc3cc(N4CCSCC4)c(F)cc3N12 (racemic)
[1]; [14]
  MIC: > 32 µg/mL

## O=C1O[C@@H](CO)[C@@H]2COc3cc(N4CCSCC4)c(F)cc3N12 (racemic)
[1]; [14]
  MIC: 3.79 µg/mL (≈ 11.1 µM)

## O=C(NC[C@@H]1OC(=O)N2c3cc(F)c(N4CCSCC4)cc3OC[C@@H]12)c1ccncc1
[4]
  Stabilty: Stable
[5]
  remaining at 0.5 h, 1 µM: 20.8%
[1]; [14]
  MIC: 0.16 µg/mL (≈ 0.36 µM)
[2]
  IC50: > 100 µM

## O=C(NC[C@@H]1OC(=O)N2c3cc(F)c(N4CCSCC4)cc3OC[C@@H]12)C1CC1
[4]
  Stabilty: Stable
[5]
  remaining at 0.5 h, 1 µM: 15%
[1]; [14]
  MIC: 0.03 µg/mL (≈ 0.0736 µM)
[2]
  IC50: > 100 µM

## O=C1O[C@@H](Cn2ccnn2)[C@@H]2COc3cc(N4CCSCC4)c(F)cc3N12
[4]
  Stabilty: Stable
[5]
  remaining at 0.5 h, 1 µM: 21.7%
[1]; [14]
  MIC: 0.23 µg/mL (≈ 0.588 µM)
[2]
  IC50: > 100 µM

## O=C1O[C@@H](Cn2ccnn2)[C@@H]2COc3cc(N4C5CCC4CSC5)c(F)cc3N12
[3]
  IC50: > 64 µg/mL
[1]; [14]
  MIC: > 32 µg/mL

## O=C(NC[C@@H]1OC(=O)N2c3cc(F)c(N4C5CCC4CSC5)cc3OC[C@@H]12)c1cnccn1
[3]
  IC50: 9.53 µg/mL (≈ 20.2 µM)
[1]; [14]
  MIC: > 32 µg/mL

## CC(=O)NC[C@@H]1OC(=O)N2c3ccc(N4CCSCC4)cc3OC[C@@H]12
[3]
  IC50: > 64 µg/mL
[1]; [14]
  MIC: 0.79 µg/mL (≈ 2.17 µM)
